Screening data: PubChem BioAssay, several laboratories
Only some compounds are listed: those with a hit (about 1.2% of all), similar ones and a draw of the others.
PERK inhibitor: human PERK inhibition, primary cell-based screen. Q9NZJ5. CHO PERK-DD fusion, SEAP luminescence translation reporter. inhibition, % at 5.6 µM. hit rate 0.17% among 220,000. AID 1416;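 active = inhibition above the mean inhibition of all tested compounds plus 3 SD, set separately per screening campaign, cut at about 2.9% in these data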;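 also: PERK kinase domain activated by AP20187 dimerizer at 100 nM; 0% = DMSO with dimerizer and 100% = rapamycin at 8.4 µM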
Target sequence (Q9NZJ5 whole entry, looked up, the tested form may be a part): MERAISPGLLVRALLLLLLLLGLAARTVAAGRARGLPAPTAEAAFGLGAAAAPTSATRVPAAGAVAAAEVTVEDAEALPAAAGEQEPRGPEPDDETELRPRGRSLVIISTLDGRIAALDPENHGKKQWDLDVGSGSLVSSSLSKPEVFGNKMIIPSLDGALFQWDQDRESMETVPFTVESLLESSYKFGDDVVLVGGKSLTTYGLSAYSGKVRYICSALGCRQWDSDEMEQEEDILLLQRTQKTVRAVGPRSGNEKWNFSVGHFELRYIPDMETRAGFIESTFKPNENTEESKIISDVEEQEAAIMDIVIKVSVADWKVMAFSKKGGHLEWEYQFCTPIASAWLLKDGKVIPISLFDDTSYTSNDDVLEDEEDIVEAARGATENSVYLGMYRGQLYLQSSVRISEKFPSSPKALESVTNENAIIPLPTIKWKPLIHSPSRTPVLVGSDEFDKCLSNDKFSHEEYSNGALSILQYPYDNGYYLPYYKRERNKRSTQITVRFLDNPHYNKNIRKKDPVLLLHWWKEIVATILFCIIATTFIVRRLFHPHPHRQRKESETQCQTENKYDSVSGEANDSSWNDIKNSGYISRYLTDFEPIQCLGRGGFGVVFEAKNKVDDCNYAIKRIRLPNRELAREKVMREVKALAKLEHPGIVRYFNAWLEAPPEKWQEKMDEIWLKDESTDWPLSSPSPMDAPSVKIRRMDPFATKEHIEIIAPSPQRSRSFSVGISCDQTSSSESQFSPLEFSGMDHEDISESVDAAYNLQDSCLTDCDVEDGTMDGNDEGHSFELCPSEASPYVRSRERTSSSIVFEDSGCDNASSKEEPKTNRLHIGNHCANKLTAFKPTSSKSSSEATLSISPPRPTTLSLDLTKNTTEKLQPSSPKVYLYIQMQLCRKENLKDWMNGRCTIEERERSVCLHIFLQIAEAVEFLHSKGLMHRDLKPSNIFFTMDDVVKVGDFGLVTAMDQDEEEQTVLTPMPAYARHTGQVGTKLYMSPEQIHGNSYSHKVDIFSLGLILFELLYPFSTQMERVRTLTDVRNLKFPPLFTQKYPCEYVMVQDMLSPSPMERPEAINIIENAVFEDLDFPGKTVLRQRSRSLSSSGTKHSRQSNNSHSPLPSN
HSV augment: increases HSV replication in cells | HSV replication augmentation in cells, fold increase | maximum fold increase | hit rate 0.005% among 220,000; in the data active = maximum fold increase above about 1.5; inconclusive = no clear call, values can overlap the other calls; tested in PC3 cells
HKDC1 inh: inhibitors of human hexokinase HKDC1. hit rate 0.16% among 340,000. Q2TB90. inhibition, % at 20 µM. AID 493160. recombinant HKDC1, G6PDH/diaphorase resazurin coupled fluorescence;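 active = inhibition above about 35% when tested at 20 µM, limit read from the data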;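 also: plate controls were DMSO wells with enzyme for no effect and DMSO wells lacking enzyme for full effect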
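Material – in-house recombinant HK5 (HKDC1) enzyme · Quantity – HKDC1 at 5 µg/mL · Buffer or medium – pH 8.0 Tris buffer with 10 mM MgCl2 · Reagent – glucose with 1 mM ATP · Dosing – single 20 µM dose · Times – reaction time 90 min, room temperature, protected from light · Technique – resorufin fluorescence at 613 nm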
Tb hexokinase: blocks Trypanosoma brucei hexokinase 1 activity | recombinant TbHK1, G6PDH-coupled NADH A340 | inhibition, % at 10 µM | hit rate 0.11% among 220,000 | AID 1430;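 active = inhibition of 50% or more in the single-dose primary screen; inactive = inhibition below 50%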
Dynein transport: dynein cargo transport inhibition | 3617.4 mouse cells, GR-EGFP nuclear translocation imaging; test concentration mostly 20 µM; stimulated with dexamethasone, 1 µM; stronger effect = lower value | z-score, hits read low | hit rate 0.47% among 220,000 | AID 1381;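 active = plate z-score of nuclear minus cytoplasmic receptor signal below a set negative limit, without overly bright fluorescence or cell loss, cut at about -3.5 in these data, passing the limit was not always enough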;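 also: z-score of nuclear minus cytoplasmic ring GR-EGFP intensity difference per well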
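Buffer or medium: Induction medium lacking tetracycline, stripped serum | Also added: Dexamethasone agonist, 1.0 µM final, for 30 min | Timing: 48 h induction, 1 h compound, 30 min dex at 37 °C | Detection: Formaldehyde fixation, Hoechst nuclear stain, 10x automated fluorescence imaging | Measure: Nuclear versus cytoplasmic GR-EGFP signal, averaged per well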
Autophagy HCS: alters autophagy in cells. MEF GFP-LC3 puncta imaging; test concentration mostly 10 µM. calls only at 10 µM (by protocol). hit rate 0.98% among 190,000. AID 463193;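 active = percentage of spot-positive cells more than 3 SD above its plate mean, without a fluorescence outlier flag or 80% toxicity; inconclusive = no clear call, values can overlap the other calls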;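 also: spot-positive cell cutoff set from DMSO-treated cells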
Dynein confirm: dynein cargo transport inhibition, confirmation; shares compounds with Dynein transport; 3617.4 GR-EGFP nuclear translocation imaging, dexamethasone-induced; calls only at 20 µM; hit rate 69% among 1,000;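 active = inhibition of receptor movement into the nucleus at or above a set limit in both runs, with normal cell brightness and cell count; inconclusive = limit reached in only one run, brightness and count normal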;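 also: dexamethasone at 1 µM final in well for 30 min; nuclear minus cytoplasmic GR-EGFP mean intensity difference in channel 2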
Active calls of the source: *; i = inactive; ? = inconclusive; / = no result shown; + = active, no number.

SMILES | PERK inhibitor | HSV augment | HKDC1 inh | Tb hexokinase | Dynein transport | Autophagy HCS | Dynein confirm
CC(=O)Nc1ccc(S(=O)(=O)N2CCN=C2SCc2ccccc2C)cc1 | / | / | 0.0 | / | / | / | /
O=C(NC1CCCC1)C(c1ccc(Cl)cc1)N(Cc1ccc(F)cc1)C(=O)CCl (configuration not stated) | -0.9 | i | 9.7 | 25.1 | -5.3* | i | +
Cc1ccc2oc(=O)n(Cc3ccccc3)c2c1 | / | / | -5.3 | / | / | / | /
COC(=O)c1cc(=O)n(-c2ccccc2)c(=Nc2ccccc2)s1 | 0.3 | i | 1.8 | -13.5 | -3.93* | i | +
COC(=O)c1cc(=O)n(CCc2ccc(OC)c(OC)c2)c(=Nc2ccc(F)c(Cl)c2)s1 | -0.4 | i | 11.5 | -13.8 | -4.02* | i | +
CCOC(=O)/C=c1\s/c(=C\c2ccccc2C)c(=O)n1CC(=O)NCc1ccc2c(c1)OCO2 | 0.1 | i | 2.2 | -6.4 | 1.15 | i | /
CCc1nnc(NC(=O)CN2CCN(Cc3ccccc3Cl)CC2)s1 | / | / | -1.2 | / | / | / | /
O=[N+]([O-])c1ccc(N/N=C/c2c[nH]c3ccccc23)cc1 | -0.2 | i | -1.6 | 1.2 | -8.38 | + | +
CC(=O)Nc1cccc(C(=O)/C=C/c2ccc(F)cc2)c1 | 0.4 | i | 6.8 | -21.8 | -3.86* | i | +
CCCCCCNC(=O)C(C#N)c1nc2ccccc2nc1N1CCOCC1 (configuration not stated) | -0.5 | ? | 1.9 | -2.6 | 0.963 | i | /
N#Cc1c(C(F)(F)F)cc(-c2ccccc2)[nH]c1=O | 0.8 | i | 0.9 | -16.3 | -0.169 | i | /
COc1ccc(NC(=O)COC(=O)C2CCN(S(=O)(=O)c3cccs3)CC2)cc1OC | / | / | 7.2 | / | / | / | /
COC(CN(C(=O)CCl)C(C(=O)NC1CCCC(C)C1C)c1ccc(C)cc1)OC (configuration not stated) | 0.0 | i | -7.8 | 26.3 | -4.26* | i | +
Cc1[nH]c2ccccc2c1/C=N/NC(N)=S | 0.3 | i | -3.0 | -130.3 | -0.258 | / | /
CC(=O)Nc1cccc(C(=O)/C=C/c2cccs2)c1 | -0.4 | i | -2.5 | 8.0 | -3.67* | i | +
COc1ccccc1NS(=O)(=O)c1cc([N+](=O)[O-])ccc1N/N=C/c1sc(N2CCOCC2)nc1-c1ccccc1 | 0.9 | ? | -3.4 | -11.8 | -11.8 | + | i
COc1ccc(CCN2CC(C(=O)NCC(=O)Nc3ccc(F)c(F)c3)CC2=O)cc1OC (configuration not stated) | / | / | -4.0 | / | / | / | /
COC(=O)c1cc(=O)n(Cc2ccc(OC)c(OC)c2)c(=Nc2ccc(F)cc2)s1 | 0.6 | i | 9.2 | -16.4 | -4.35* | i | +
Cc1[nH]c2ccccc2c1/C=N/Nc1ccc([N+](=O)[O-])cc1S(=O)(=O)Nc1ccc(Cl)cc1 | -0.1 | / | 3.8 | -14.3 | -5.35 | + | i
CCOC(=O)c1ccc(N2C(=O)CC(Sc3nc(C)cc(C)n3)C2=O)cc1 (configuration not stated) | / | / | -5.7 | / | / | / | /
C[N+]1=C(/C=C/Nc2ccccc2Cl)C(C)(C)c2ccccc21 | 0.8 | / | 13.1 | -27.6 | -0.637 | i | /
CN(C(=O)COc1cc(=O)n(C)c2ccccc12)c1ccc(Cl)cc1 | 0.6 | i | -1.8 | -0.3 | -0.422 | i | /
O=C1C=CC(=O)N1c1cccc(-c2ccccc2)c1 | -0.4 | i | 7.0 | 8.5 | -3.84* | / | i
CCOc1cccc2cc(-c3nnc(NCc4ccco4)s3)c(=O)oc12 | 0.3 | i | 2.1 | -9.5 | 0.166 | i | /
CCc1ccc2oc(C(=O)NC3CCS(=O)(=O)C3)cc(=O)c2c1 (configuration not stated) | / | / | 5.8 | / | / | / | /
COC(CN(C(=O)CCl)C(C(=O)NC1CCCCC1)c1ccc(Cl)cc1)OC (configuration not stated) | 0.3 | i | -1.6 | 9.7 | -4.13* | i | +
Cn1cc(C(=O)CCl)c2ccccc21 | 0.6 | i | 6.2 | -6.8 | -4.78* | i | +
CCOc1ccc2nc(N3CCCCCC3)sc2c1 | 0.3 | i | 18.8 | -1.2 | -0.72 | i | /
CC(C)CC(=O)/C=C/n1c(=S)oc2ccccc21 | 1.0 | i | 3.3 | -1.6 | -3.96* | i | +
